Results published in ChEMBL document CHEMBL4765454, “Betulinic acid derived amides are highly cytotoxic, apoptotic and selective” (Eur J Med Chem, 2020).
Calls of active or inactive are those of the source. The calls are words filed in the database; no cut-off is given here.

Tests used:
A-375 [1] = test: Cytotoxicity against human A-375 cells assessed as reduction in cell viability incubated for 72 hrs by SRB assay; assay type: functional, cell-based; settings: Homo sapiens, A-375, 72 h; read-out: EC50
HT-29 = test: Cytotoxicity against human HT-29 cells assessed as reduction in cell viability incubated for 72 hrs by SRB assay; assay type: functional, cell-based; settings: Homo sapiens, HT-29, 72 h; read-out: EC50
MCF7 = test: Cytotoxicity against human MCF7 cells assessed as reduction in cell viability incubated for 72 hrs by SRB assay; assay type: functional, cell-based; settings: Homo sapiens, MCF7, 72 h; read-out: EC50
A2780 = test: Cytotoxicity against human A2780 cells assessed as reduction in cell viability incubated for 72 hrs by SRB assay; assay type: functional, cell-based; settings: Homo sapiens, A2780, 72 h; read-out: EC50
FaDu = test: Cytotoxicity against human FaDu cells assessed as reduction in cell viability incubated for 72 hrs by SRB assay; assay type: functional, cell-based; settings: Homo sapiens, FaDu, 72 h; read-out: EC50
NIH3T3 = test: Cytotoxicity against mouse NIH3T3 cells assessed as reduction in cell viability incubated for 72 hrs by SRB assay; assay type: cell-based; settings: Mus musculus, NIH3T3, 72 h; read-out: EC50
[2] = Selectivity ratio of EC50 for mouse NIH3T3 cells to EC50 for human HT-29 cells; assay type: toxicity; settings: NIH3T3 cells versus HT-29 cells, read-out: Ratio EC50
[3] = Selectivity ratio of EC50 for mouse NIH3T3 cells to EC50 for human MCF7 cells; assay type: toxicity; settings: NIH3T3 cells versus MCF7 cells, read-out: Ratio EC50
[4] = Selectivity ratio of EC50 for mouse NIH3T3 cells to EC50 for human A2780 cells; assay type: toxicity; settings: NIH3T3 cells versus A2780 cells, read-out: Ratio EC50
[5] = Selectivity ratio of EC50 for mouse NIH3T3 cells to EC50 for human FaDu cells
A-375 [6] = test: Induction of apoptosis in human A375 cells assessed as necrotic cells at 4.8 uM measured after 24 hrs by Annexin V-FITC/propidium iodide staining based flow cytometry (reference value: 0.331%); assay type: functional
A-375 [7] = test: Induction of apoptosis in human A375 cells assessed as late apoptotic cells at 4.8 uM measured after 24 hrs by Annexin V-FITC/propidium iodide staining based flow cytometry (reference value: 7.352%); assay type: functional
A-375 [8] = test: Induction of apoptosis in human A375 cells assessed as viable cells at 4.8 uM measured after 24 hrs by Annexin V-FITC/propidium iodide staining based flow cytometry (reference value: 90.123%); assay type: functional; settings: read-out: Activity
A-375 [9] = test: Induction of apoptosis in human A375 cells assessed as early apoptotic cells at 4.8 uM measured after 24 hrs by Annexin V-FITC/propidium iodide staining based flow cytometry (reference value: 2.194%); assay type: functional
A-375 [10] = test: Induction of apoptosis in human A375 cells assessed as necrotic cells at 4.8 uM measured after 48 hrs by Annexin V-FITC/propidium iodide staining based flow cytometry (reference value: 0.547%); assay type: functional
A-375 [11] = test: Induction of apoptosis in human A375 cells assessed as late apoptotic cells at 4.8 uM measured after 48 hrs by Annexin V-FITC/propidium iodide staining based flow cytometry (reference value: 5.108%); assay type: functional
A-375 [12] = test: Induction of apoptosis in human A375 cells assessed as viable cells at 4.8 uM measured after 48 hrs by Annexin V-FITC/propidium iodide staining based flow cytometry (reference value: 92.723%); assay type: functional; settings: read-out: Activity
A-375 [13] = test: Induction of apoptosis in human A375 cells assessed as early apoptotic cells at 4.8 uM measured after 48 hrs by Annexin V-FITC/propidium iodide staining based flow cytometry (reference value: 1.622%); assay type: functional
A-375 [14] = test: Induction of apoptosis in human A375 cells at 4.8 uM measured after 24 hrs by microscopic analysis; assay type: functional, cell-based
Procedure, shortened: (§1)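 A375 cells treated at 3.0, 4.8 or 6.2 µM and inspected by light microscopy after 24 h or 48 h. Cell number and morphology were scored for apoptotic features: shrinkage, strangulation and blebbing.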

A-375 [15] = test: Induction of apoptosis in human A375 cells assessed as cell shrinkage at 4.8 uM measured after 48 hrs by microscopic analysis; assay type: functional, cell-based; procedure, shortened: as §1
A-375 [16] = test: Induction of apoptosis in human A375 cells assessed as strangulation at 4.8 uM measured after 48 hrs by microscopic analysis; assay type: functional, cell-based; procedure, shortened: as §1
A-375 [17] = test: Induction of apoptosis in human A375 cells assessed as blebbing at 4.8 uM measured after 48 hrs by microscopic analysis; assay type: functional, cell-based; procedure, shortened: as §1
A-375 [18] = test: Cell cycle arrest in human A375 cells assessed as accumulation at subG1 phase measured after 24 hrs by propidium iodide staining based flow cytometry (reference value: 0.46%); assay type: functional
A-375 [19] = test: Cell cycle arrest in human A375 cells assessed as accumulation at G1 phase measured after 24 hrs by propidium iodide staining based flow cytometry (reference value: 44.59%); assay type: functional
A-375 [20] = test: Cell cycle arrest in human A375 cells assessed as accumulation at S phase measured after 24 hrs by propidium iodide staining based flow cytometry (reference value: 47.46%); assay type: functional
A-375 [21] = test: Cell cycle arrest in human A375 cells assessed as accumulation at G2/M phase measured after 24 hrs by propidium iodide staining based flow cytometry (reference value: 7.48%); assay type: functional
A-375 [22] = test: Cell cycle arrest in human A375 cells assessed as accumulation at subG1 phase measured after 48 hrs by propidium iodide staining based flow cytometry (reference value: 0.57%); assay type: functional
A-375 [23] = test: Cell cycle arrest in human A375 cells assessed as accumulation at G1 phase measured after 48 hrs by propidium iodide staining based flow cytometry (reference value: 57.3%); assay type: functional
A-375 [24] = test: Cell cycle arrest in human A375 cells assessed as accumulation at S phase measured after 48 hrs by propidium iodide staining based flow cytometry (reference value: 31.3%); assay type: functional
A-375 [25] = test: Cell cycle arrest in human A375 cells assessed as accumulation at G2/M phase measured after 48 hrs by propidium iodide staining based flow cytometry (reference value: 10.83%); assay type: functional
[26] = Selectivity ratio of EC50 for mouse NIH3T3 cells to EC50 for human A375 cells; assay type: toxicity; settings: NIH3T3 cells versus A375 cells, read-out: Ratio EC50
A-375 [27] = test: Induction of apoptosis in human A375 cells assessed as necrotic cells at 6.2 uM measured after 24 hrs by Annexin V-FITC/propidium iodide staining based flow cytometry (reference value: 0.331%); assay type: functional
A-375 [28] = test: Induction of apoptosis in human A375 cells assessed as late apoptotic cells at 6.2 uM measured after 24 hrs by Annexin V-FITC/propidium iodide staining based flow cytometry (reference value: 7.352%); assay type: functional
A-375 [29] = test: Induction of apoptosis in human A375 cells assessed as viable cells at 6.2 uM measured after 24 hrs by Annexin V-FITC/propidium iodide staining based flow cytometry (reference value: 90.123%); assay type: functional; settings: read-out: Activity
A-375 [30] = test: Induction of apoptosis in human A375 cells assessed as early apoptotic cells at 6.2 uM measured after 24 hrs by Annexin V-FITC/propidium iodide staining based flow cytometry (reference value: 2.194%); assay type: functional
A-375 [31] = test: Induction of apoptosis in human A375 cells assessed as necrotic cells at 6.2 uM measured after 48 hrs by Annexin V-FITC/propidium iodide staining based flow cytometry (reference value: 0.547%); assay type: functional
A-375 [32] = test: Induction of apoptosis in human A375 cells assessed as late apoptotic cells at 6.2 uM measured after 48 hrs by Annexin V-FITC/propidium iodide staining based flow cytometry (reference value: 5.108%); assay type: functional
A-375 [33] = test: Induction of apoptosis in human A375 cells assessed as viable cells at 6.2 uM measured after 48 hrs by Annexin V-FITC/propidium iodide staining based flow cytometry (reference value: 92.723%); assay type: functional; settings: read-out: Activity
A-375 [34] = test: Induction of apoptosis in human A375 cells assessed as early apoptotic cells at 6.2 uM measured after 48 hrs by Annexin V-FITC/propidium iodide staining based flow cytometry (reference value: 1.622%); assay type: functional
A-375 [35] = test: Induction of apoptosis in human A375 cells at 6.2 uM measured after 24 hrs by microscopic analysis; assay type: functional, cell-based; procedure, shortened: as §1
A-375 [36] = test: Induction of apoptosis in human A375 cells assessed as cell shrinkage at 6.2 uM measured after 48 hrs by microscopic analysis; assay type: functional, cell-based; procedure, shortened: as §1
A-375 [37] = test: Induction of apoptosis in human A375 cells assessed as strangulation at 6.2 uM measured after 48 hrs by microscopic analysis; assay type: functional, cell-based; procedure, shortened: as §1
A-375 [38] = test: Induction of apoptosis in human A375 cells assessed as blebbing at 6.2 uM measured after 48 hrs by microscopic analysis; assay type: functional, cell-based; procedure, shortened: as §1

SMILES | EC50 (A-375 [1]) | EC50 (HT-29) | EC50 (MCF7) | EC50 (A2780) | EC50 (FaDu) | EC50 (NIH3T3) | selectivity ratio [2] | selectivity ratio [3] | selectivity ratio [4] | Ratio EC50 [5] | Activity (A-375 [18]) | Activity (A-375 [19]) | Activity (A-375 [20]) | Activity (A-375 [21]) | Activity (A-375 [22]) | Activity (A-375 [23]) | Activity (A-375 [24]) | Activity (A-375 [25]) | selectivity ratio [26] | other results
C=C(C)[C@@H]1CC[C@]2(C(=O)Nc3cccc4ncccc34)CC[C@]3(C)[C@H](CC[C@@H]4[C@@]5(C)C[C@H](OC(C)=O)[C@H](OC(C)=O)C(C)(C)[C@@H]5CC[C@]43C)[C@@H]12 | 2.9 µM | > 30 µM | 6.26 µM | 3.24 µM | 3.49 µM | > 120 µM | 4 | 19.2 | 37 | 34.4 | 3.53% | 37.51% | 58.53% | 0.43% | 11.49% | 31.39% | 57.06% | 0% | – | Activity (A-375 [6]): 0.749%; Activity (A-375 [7]): 10.295%; viability at 4.8 µM (A-375 [8]): 80.4%; Activity (A-375 [9]): 6.495%; Activity (A-375 [10]): 1.342%; Activity (A-375 [11]): 12.388%; viability at 4.8 µM (A-375 [12]): 67.4%; Activity (A-375 [13]): 18.861%; Activity (A-375 [14]): Active; Activity (A-375 [15]): Active; Activity (A-375 [16]): Active; Activity (A-375 [17]): Active
C=C(C)[C@@H]1CC[C@]2(C(=O)O)CC[C@]3(C)[C@H](CC[C@@H]4[C@@]5(C)C[C@H](OC(C)=O)[C@H](OC(C)=O)C(C)(C)[C@@H]5CC[C@]43C)[C@@H]12 | 15.8 µM | 17.4 µM | 11.2 µM | 8.68 µM | 13.5 µM | 14.1 µM | 0.8 | 1.3 | 1.6 | 1 | – | – | – | – | – | – | – | – | 0.9 | –
C=C(C)[C@@H]1CC[C@]2(C(=O)NCc3ccccc3)CC[C@]3(C)[C@H](CC[C@@H]4[C@@]5(C)C[C@H](OC(C)=O)[C@H](OC(C)=O)C(C)(C)[C@@H]5CC[C@]43C)[C@@H]12 | 3.14 µM | 20.7 µM | 11.3 µM | 4.42 µM | 5.4 µM | > 70 µM | 3.4 | 6.2 | 15.8 | 13 | 5.98% | 63.76% | 30.27% | 0% | 25.69% | 52.38% | 21.92% | 0% | – | Activity (A-375 [27]): 0.667%; Activity (A-375 [28]): 7.93%; viability at 6.2 µM (A-375 [29]): 81.9%; Activity (A-375 [30]): 9.546%; Activity (A-375 [31]): 1.449%; Activity (A-375 [32]): 20.078%; viability at 6.2 µM (A-375 [33]): 34.3%; Activity (A-375 [34]): 44.187%; Activity (A-375 [35]): Active; Activity (A-375 [36]): Active; Activity (A-375 [37]): Active; Activity (A-375 [38]): Active
C=C(C)[C@@H]1CC[C@]2(C(=O)O)CC[C@]3(C)[C@H](CC[C@@H]4[C@@]5(C)C=C(O)C(=O)C(C)(C)[C@@H]5CC[C@]43C)[C@@H]12 | 13.8 µM | 26.1 µM | 12 µM | 10.5 µM | 14.1 µM | 12.8 µM | 0.5 | 1.1 | 1.2 | 0.9 | – | – | – | – | – | – | – | – | 0.9 | –
C=C(C)[C@@H]1CC[C@]2(C(=O)O)CC[C@]3(C)[C@H](CC[C@@H]4[C@@]5(C)C[C@H](O)[C@H](O)C(C)(C)[C@@H]5CC[C@]43C)[C@@H]12 | 11.2 µM | 17.7 µM | 15.8 µM | 12.3 µM | 16.5 µM | 17.3 µM | 1 | 1.1 | 1.4 | 1 | – | – | – | – | – | – | – | – | 1.5 | –
CC(=O)O[C@H]1C[C@]2(C)[C@H]3CC[C@@H]4[C@H]5[C@H](C(C)=O)CC[C@]5(C(=O)O)CC[C@@]4(C)[C@]3(C)CC[C@H]2C(C)(C)[C@H]1OC(C)=O | 22.5 µM | > 30 µM | > 30 µM | > 30 µM | > 30 µM | 9.57 µM | 0.3 | 0.3 | 0.3 | 0.3 | – | – | – | – | – | – | – | – | 0.4 | –
